Source: ChEMBL document CHEMBL3580617, “Discovery of Benzimidazole CYP11B2 Inhibitors with in Vivo Activity in Rhesus Monkeys” (ACS Med Chem Lett, 2015)
Active and inactive are the calls of the source. No cut-off for these calls is given here.

What was measured:
[1] = Oral bioavailability in rhesus monkey at 1 mg/kg by LC-MS/MS method; type: ADME, organism-based, Macaca mulatta; details: in vivo
[2] = (§1) Inhibition of rhesus monkey CYP11B2 expressed in V79 cells incubated for 1 hr before 11-deoxycorticosterone substrate addition by HTRF-based assay; type: cell-based, Macaca mulatta
Rhesus monkey [3] = assay: Reduction in aldosterone levels in low sodium diet fed rhesus monkey at 0.01 to 0.3 mg/kg, iv followed by 0.3 mg/kg ACTH dosing and measured 30 mins to 180 mins post ACTH administration by UPLC coupled with tandem mass spectrometry; type: functional, organism-based; details: Macaca mulatta; 0.001 to 0.3 mg/kg; in the assay text read “0.001 to 0.3 mg/kg” for “0.01 to 0.3 mg/kg”
How it was run: (§2)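 Anesthetized rhesus monkeys were given i.v. doses from 0.001 to 0.3 mg/kg. Plasma aldosterone and 11-deoxycortisol were quantified by LC-MS at time points up to 180 min postdose, and AUCs were determined for each. Plasma drug was measured at 90 min postdose. Free (unbound) concentrations were calculated from the measured fraction unbound in rhesus plasma.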

Rhesus monkey [4] = assay: Reduction in aldosterone levels in low sodium diet fed rhesus monkey at 0.3 mg/kg, iv followed by 0.3 mg/kg ACTH dosing and measured 30 mins to 180 mins post ACTH administration by UPLC coupled with tandem mass spectrometry; type: functional; details: Macaca mulatta; how it was run: as §2
Rhesus monkey [5] = assay: Reduction in aldosterone levels in low sodium diet fed rhesus monkey assessed as free plasma concentration causing reduction in aldosterone at 0.01 mg/kg, iv followed by 0.3 mg/kg ACTH dosing and measured 90 mins post ACTH administration by UPLC coupled with tandem mass spectrometry; type: functional, Macaca mulatta; how it was run: as §2
Rhesus monkey [6] = assay: Reduction in aldosterone levels in low sodium diet fed rhesus monkey assessed as free plasma concentration causing reduction in aldosterone at 0.3 mg/kg, iv followed by 0.3 mg/kg ACTH dosing and measured 90 mins post ACTH administration by UPLC coupled with tandem mass spectrometry; type: functional, Macaca mulatta; how it was run: as §2
Rhesus monkey [7] = assay: Increase in 11-deoxycortisol levels in low sodium diet fed rhesus monkey up to 0.3 mg/kg, iv followed by 0.3 mg/kg ACTH dosing and measured 30 mins to 180 mins post ACTH administration by UPLC coupled with tandem mass spectrometry; type: functional, organism-based; details: Macaca mulatta; how it was run: as §2
Rhesus monkey [8] = assay: […] in 11-deoxycortisol levels in low sodium diet fed rhesus monkey at free plasma concentration up to 27 nM dosed at 0.01 to 0.3 mg/kg, iv followed by 0.3 mg/kg ACTH dosing and measured 90 mins post ACTH administration by UPLC coupled with tandem mass spectrometry; type: functional, organism-based; details: Macaca mulatta; how it was run: as §2
[9] = target: T1, Cytochrome P450 11B2, mitochondrial (Homo sapiens, UniProt P19099); assay: Inhibition of human CYP11B2 expressed in V79 cells incubated for 1 hr before 11-deoxycorticosterone substrate addition by HTRF-based assay; type: cell-based
T1 sequence (P19099 whole entry): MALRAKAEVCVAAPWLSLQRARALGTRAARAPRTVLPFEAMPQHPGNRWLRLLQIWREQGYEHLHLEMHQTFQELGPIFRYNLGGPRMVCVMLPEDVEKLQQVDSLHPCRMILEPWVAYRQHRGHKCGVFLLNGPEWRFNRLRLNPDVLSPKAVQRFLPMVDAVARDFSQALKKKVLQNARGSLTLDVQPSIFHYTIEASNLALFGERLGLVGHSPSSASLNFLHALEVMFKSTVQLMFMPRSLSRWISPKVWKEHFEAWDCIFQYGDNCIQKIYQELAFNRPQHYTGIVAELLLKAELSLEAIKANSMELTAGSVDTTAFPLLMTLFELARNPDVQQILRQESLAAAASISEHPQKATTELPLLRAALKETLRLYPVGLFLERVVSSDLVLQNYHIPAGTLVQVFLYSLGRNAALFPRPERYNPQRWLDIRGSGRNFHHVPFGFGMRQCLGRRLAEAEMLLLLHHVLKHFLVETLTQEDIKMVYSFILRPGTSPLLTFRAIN
How it was run: (§3)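 Human CYP11B2 and CYP11B1 inhibition was tested in cell-based assays. Selectivity was taken as the hCYP11B1 IC50 divided by the hCYP11B2 IC50.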

[10] = target: T2, Cytochrome P450 11B1, mitochondrial (Homo sapiens, UniProt P15538); assay: Inhibition of human CYP11B1 expressed in V79 cells incubated for 1 hr before 11-deoxycortisol substrate addition by HTRF-based assay; type: cell-based; how it was run: as §3
T2 sequence (P15538 whole entry): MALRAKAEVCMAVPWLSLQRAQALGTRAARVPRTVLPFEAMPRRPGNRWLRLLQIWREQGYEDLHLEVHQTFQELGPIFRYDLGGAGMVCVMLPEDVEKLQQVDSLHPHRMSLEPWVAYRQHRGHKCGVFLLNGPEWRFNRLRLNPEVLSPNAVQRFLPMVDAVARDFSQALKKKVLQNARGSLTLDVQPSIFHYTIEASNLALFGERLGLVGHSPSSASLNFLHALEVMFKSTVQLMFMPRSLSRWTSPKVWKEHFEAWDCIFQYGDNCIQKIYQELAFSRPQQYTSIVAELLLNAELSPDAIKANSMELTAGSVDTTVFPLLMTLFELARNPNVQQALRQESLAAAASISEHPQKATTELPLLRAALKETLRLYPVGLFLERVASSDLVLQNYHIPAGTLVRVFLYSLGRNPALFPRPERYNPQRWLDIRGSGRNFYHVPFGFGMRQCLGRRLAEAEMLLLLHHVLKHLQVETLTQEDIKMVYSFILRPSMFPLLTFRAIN

Homo sapiens [11] = species on record: Homo sapiens; assay: Selectivity index, ratio of IC50 for human CYP11B1 to IC50 for human CYP11B2; how it was run: as §3
Homo sapiens [12] = species on record: Homo sapiens; assay: Selectivity index, ratio of IC50 for CYP19 (unknown origin) to IC50 for human CYP11B2
[13] = target: T3, Alpha-2B adrenergic receptor (Homo sapiens, UniProt P18089); assay: Inhibition of adrenergic alpha-2B receptor (unknown origin)
T3 sequence (P18089 whole entry): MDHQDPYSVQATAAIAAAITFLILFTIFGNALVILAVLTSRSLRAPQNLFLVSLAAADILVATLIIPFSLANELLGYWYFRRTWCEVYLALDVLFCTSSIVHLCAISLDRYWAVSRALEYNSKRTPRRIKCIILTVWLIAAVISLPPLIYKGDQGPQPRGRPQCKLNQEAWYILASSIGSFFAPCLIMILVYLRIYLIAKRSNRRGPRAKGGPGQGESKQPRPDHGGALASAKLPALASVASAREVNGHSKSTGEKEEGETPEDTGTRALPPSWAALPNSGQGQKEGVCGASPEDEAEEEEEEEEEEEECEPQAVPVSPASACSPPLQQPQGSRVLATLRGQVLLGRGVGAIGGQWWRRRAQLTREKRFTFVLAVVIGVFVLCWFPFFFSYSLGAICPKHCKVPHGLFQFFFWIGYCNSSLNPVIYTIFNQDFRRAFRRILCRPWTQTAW
How it was run: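 Binding activity was profiled across a panel of 114 receptors, enzymes and ion channels, with an IC50 determined against any target that was hit.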

[14] = Half life in rhesus monkey at 1 mg/kg, po or 0.5 mg/kg, iv by LC-MS/MS method; type: ADME, organism-based, Macaca mulatta; details: in vivo
V79 = assay: as §1; type: cell-based; details: Macaca mulatta
[15] = target: Voltage-dependent L-type calcium channel subunit alpha-1C (Homo sapiens, UniProt Q13936); assay: Block of Cav1.2 ion channel in functional assay (unknown origin)
Voltage-dependent L-type calcium channel subunit alpha-1C, sequence (Q13936 whole entry): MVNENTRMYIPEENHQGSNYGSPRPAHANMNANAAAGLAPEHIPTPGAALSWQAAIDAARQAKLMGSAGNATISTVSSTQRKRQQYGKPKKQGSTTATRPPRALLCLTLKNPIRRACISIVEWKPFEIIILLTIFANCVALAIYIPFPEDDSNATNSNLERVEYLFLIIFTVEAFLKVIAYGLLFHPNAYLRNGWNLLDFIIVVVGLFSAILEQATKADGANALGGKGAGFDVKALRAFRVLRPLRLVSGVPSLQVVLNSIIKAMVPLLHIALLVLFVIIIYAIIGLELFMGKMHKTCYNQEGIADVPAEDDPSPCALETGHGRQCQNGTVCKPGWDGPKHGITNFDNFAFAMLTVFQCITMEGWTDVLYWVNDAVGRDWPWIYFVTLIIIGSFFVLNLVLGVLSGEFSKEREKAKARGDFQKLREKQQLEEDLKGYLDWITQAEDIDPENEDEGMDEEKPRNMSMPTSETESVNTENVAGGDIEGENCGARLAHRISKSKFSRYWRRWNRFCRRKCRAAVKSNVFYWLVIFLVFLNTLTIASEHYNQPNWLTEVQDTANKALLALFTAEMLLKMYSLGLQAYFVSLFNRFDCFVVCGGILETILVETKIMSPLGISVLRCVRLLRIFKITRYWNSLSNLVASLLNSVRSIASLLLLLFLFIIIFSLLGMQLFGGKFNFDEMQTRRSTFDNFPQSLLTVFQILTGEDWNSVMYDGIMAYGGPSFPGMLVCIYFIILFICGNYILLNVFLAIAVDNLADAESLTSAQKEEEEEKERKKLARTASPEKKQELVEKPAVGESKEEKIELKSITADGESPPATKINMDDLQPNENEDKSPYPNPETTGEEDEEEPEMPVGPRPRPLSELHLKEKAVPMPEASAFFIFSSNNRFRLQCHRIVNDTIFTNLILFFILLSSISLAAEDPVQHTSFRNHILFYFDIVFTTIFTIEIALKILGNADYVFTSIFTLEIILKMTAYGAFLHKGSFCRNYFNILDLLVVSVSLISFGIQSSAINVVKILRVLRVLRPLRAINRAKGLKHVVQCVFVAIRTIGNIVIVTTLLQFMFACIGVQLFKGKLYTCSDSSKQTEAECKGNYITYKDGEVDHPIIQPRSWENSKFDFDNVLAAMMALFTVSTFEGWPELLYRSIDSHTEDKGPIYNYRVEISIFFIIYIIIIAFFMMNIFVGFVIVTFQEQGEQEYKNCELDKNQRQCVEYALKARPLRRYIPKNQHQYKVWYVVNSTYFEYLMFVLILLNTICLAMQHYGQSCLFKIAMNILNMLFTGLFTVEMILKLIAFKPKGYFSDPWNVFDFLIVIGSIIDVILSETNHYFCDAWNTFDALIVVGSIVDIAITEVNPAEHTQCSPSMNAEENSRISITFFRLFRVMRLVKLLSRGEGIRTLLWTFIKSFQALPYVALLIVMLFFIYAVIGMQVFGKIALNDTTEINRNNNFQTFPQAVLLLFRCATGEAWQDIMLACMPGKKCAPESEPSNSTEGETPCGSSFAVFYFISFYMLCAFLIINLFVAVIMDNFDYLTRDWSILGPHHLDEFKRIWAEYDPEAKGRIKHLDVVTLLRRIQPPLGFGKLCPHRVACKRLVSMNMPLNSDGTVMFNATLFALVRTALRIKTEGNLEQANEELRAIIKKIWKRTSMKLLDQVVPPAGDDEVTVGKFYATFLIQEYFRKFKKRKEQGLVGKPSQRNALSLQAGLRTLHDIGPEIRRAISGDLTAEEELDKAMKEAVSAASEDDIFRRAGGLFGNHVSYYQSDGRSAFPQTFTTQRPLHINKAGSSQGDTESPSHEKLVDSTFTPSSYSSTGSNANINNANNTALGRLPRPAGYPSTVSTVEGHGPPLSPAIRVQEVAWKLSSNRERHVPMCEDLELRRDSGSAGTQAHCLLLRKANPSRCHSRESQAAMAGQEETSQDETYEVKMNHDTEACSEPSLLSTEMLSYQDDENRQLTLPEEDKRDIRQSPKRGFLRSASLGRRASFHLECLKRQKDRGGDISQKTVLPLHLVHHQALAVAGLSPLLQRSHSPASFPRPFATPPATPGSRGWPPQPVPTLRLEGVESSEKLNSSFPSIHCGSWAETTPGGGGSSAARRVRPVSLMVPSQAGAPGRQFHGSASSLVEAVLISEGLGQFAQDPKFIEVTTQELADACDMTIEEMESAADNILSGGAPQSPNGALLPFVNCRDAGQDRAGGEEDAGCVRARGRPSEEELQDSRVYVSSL

With `CC(C)(O)c1cncc(-c2nc3ccc(F)cc3n2C2CC2)c1` [MSD-CYP11B2] the bioavailability [1] was 15%, the IC50 [2] was 0.0003 µM and the inhibition (Rhesus monkey [3]) was “Dose-dependent effect”. For the same compound, the inhibition in vivo at 0.3 mg/kg (Rhesus monkey [4]) was 95%, the “Cp(f)” value (Rhesus monkey [5]) was 12 nM and the “Cp(f)” value (Rhesus monkey [6]) was 27 nM. The Activity (Rhesus monkey [7]) was “inactive” and the inhibition (Rhesus monkey [8]) was “inactive”.

Work on `Fc1cncc(-c2nc3cc(F)c(F)cc3n2C2CC2)c1` yielded an IC50 [9] of 0.0047 µM, an IC50 [10] of 0.435 µM and a Ratio IC50 (Homo sapiens [11]) of 93. It also gave a Ratio IC50 (Homo sapiens [12]) of 500, an IC50 [13] of 2.49 µM and a bioavailability [1] of 53%. The half-life [14] was 7.4 h, the inhibition (V79) was “Active” and the IC50 [15] was greater than 30 µM.
